The entries come from a sample that favours hits as a whole.
INS promoter act = activators of insulin promoter-driven GFP, primary screen, imaging, TRM-6 cells, eGFP reporter, cell count. 130,000 compounds, 0.81% hits. activation, % at 2 µM. plate-scaled: unstimulated 0, stimulated control 100;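 active = activation at 2 µM above a set limit, confirmed on inspection of the cell images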;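 note: share of cells whose green reporter signal exceeds an intensity cutoff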
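material = TRM-6 human fetal islet cells, insulin promoter–eGFP reporter | input = 1,000 TRM-6 cells seeded per well | benchmarks = stimulated versus unstimulated wells as plate controls | measured by = automated fluorescence imaging of paraformaldehyde-fixed, Hoechst-counterstained cells, green channel | schedule = compound exposure 48 h, 37 °C | reagent = tamoxifen at 0.75 µM added at seeding for reporter induction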
Numbers without * were called inactive.

SMILES	INS promoter act
Cc1nc2ccc(Nc3ccncc3)cc2s1	-7
COc1ccc(NC(=O)Cn2c(=O)n(CC(=O)NCc3ccco3)c(=O)c3ccccc32)cc1	7
CCN(c1ccccc1)S(=O)(=O)c1ccc(C(=O)NCCCn2ccnc2)cc1	9
COc1ccc(N(CC(=O)N2CCN(Cc3ccc4c(c3)OCO4)CC2)S(C)(=O)=O)cc1OC	91
CC(C)CCN1CCNC(=O)C1CC(=O)Nc1ccc(F)cc1 (centres undefined)	186*
Cc1ccc(S(=O)(=O)NCC(=O)OCC(=O)Nc2cccc(S(=O)(=O)NC3=NCCCCC3)c2)cc1	-78
Cc1ccccc1C(=O)Nc1ccnc(-c2ccncc2)n1	0
COc1cc(/C=N/NC(=O)c2ccncc2)ccc1OCc1cnc(Cl)s1	240*
CCCc1c(CC)c(=N)c2ccccc2n1C	3
O=C(c1ccccc1)c1ccc(CN2C(=O)c3ccccc3C2=O)o1	394
COc1ccc(N2CCN(Cc3nc4ccccc4c(=O)[nH]3)CC2)cc1	579*
CCC(=O)NCc1ccc2[nH]c(C)cc2c1	-6
Cc1ccc(C(NC(=O)c2ccccc2)C(Cl)(Cl)Cl)cc1 (centres undefined)	0
O=C(OCC#CCSc1nnc(-c2ccc([N+](=O)[O-])cc2)o1)c1cccs1	-6
Cc1ccc(C2=CSC3=NS(=O)(=O)CCN23)cc1	-8
CCOC(=O)c1c(NC(=S)Nc2ccc(Cl)cc2)sc(C)c1C	-5
CCN(CC)S(=O)(=O)c1cccc(C(=O)Nc2sc3c(c2C(N)=O)CCCC3)c1	-5
CCOC(=O)Cn1cnc2sc3c(c2c1=O)CCC3	-3
Cc1ccc(-n2nnnc2-c2ccco2)cc1	0
CC(=O)C1=C(c2ccccc2)NC(=O)NC1c1ccccc1OCC(=O)NCc1ccccc1 (centres undefined)	-3
CCOc1ccccc1Nc1nnc(SCC(=O)NC(=O)c2cccn2C)s1	-6
O=C(O)CCCC(=O)NS(=O)(=O)c1ccc(Cl)cc1	393
Cc1nn(-c2ccccc2)c(C)c1/C=N/NC(=O)CSc1nnc(SCc2ccccc2Cl)s1	167
Cc1c(NC(=O)c2cc3ccccc3oc2=O)c(=O)n(-c2ccccc2)n1C	4
COc1ccc(NC(=O)CSc2nncn2C)cc1OC	-71
SMILES	INS promoter act
CC(C)CCNC(=O)[C@@H](NC(=O)c1c(F)cccc1F)C(C)C	94*
N#C/C(=N\Nc1cc(Cl)cc(Cl)c1)c1nnc2n1CCCCC2	-3
CCOc1ccc(NCc2ccccc2OCc2cccc(F)c2)cc1	9
Cn1c(SCC(=O)Nc2ccc(N3CCOCC3)c(Cl)c2)nnc1-c1ccccc1	800*
CCCN(CCC)S(=O)(=O)c1ccc(C(=O)NCc2n[nH]c(=S)n2-c2ccc(Cl)c(Cl)c2)cc1	0
c1ccc(CSc2ccc(-c3cccnc3)nn2)nc1	0
Cc1nn(-c2cc(N3CCCC3)ccc2[N+](=O)[O-])c(=O)c2ccccc12	134*
COc1ccc(CNc2nc3nc(C)c(Cl)c(C)n3n2)cc1OC	3
COCc1cc(C)nc(Nc2ccccc2C)c1C#N	408*
CN1OC(COC(=O)c2ccc(Cl)cc2Cl)CC1c1ccccc1 (centres undefined)	3
CCOC(=O)c1cnc(SCc2ccc(C(C)(C)C)cc2)nc1N	514*
O=C(CCCOc1ccc(Cl)cc1)Nc1cccc(C(=O)O)c1	6
CCCCc1nnc(NC(=O)CSc2nc(=O)cc(N)n2-c2cccc(C)c2)s1	-3
COc1ccc(-c2sc(NC(C)=O)nc2-c2ccccc2)cc1	-8
O=C(CSc1nnc(-c2ccc(Cl)cc2)n1Cc1ccco1)NCc1ccc2c(c1)OCO2	80*
O=C(CN1CCN(c2ccccc2)CC1)Nc1ccc(OCc2ccccc2)cc1	-5
COC(=O)CNC(=O)CN1C(=O)N(c2cccc(Cl)c2)C(N(O)C(=O)Nc2cccc(Cl)c2)C1(C)C (centres undefined)	3
CN(CC(=O)Nc1ccncc1)S(=O)(=O)c1ccc(Cl)cc1	-3
COc1ccc(-n2cc(C(=O)c3cc4ccccc4oc3=O)c(C(C)=O)n2)cc1	6
O=C(O)C1CC(=O)N(c2ccc(OCc3c(F)cccc3Cl)cc2)C1 (centres undefined)	0
COCCCNC(=S)NNC(=O)c1cccnc1	-4
OCCc1ccc(-c2ccc(Cl)cc2)o1	450*
O=C(CCCNC(=O)/C(=C\c1ccccc1F)NC(=O)c1ccccc1)OCc1ccccc1	257*
CCN(CC)S(=O)(=O)c1cccc(-c2nnc(SCC(=O)N3CCC(C(=O)O)CC3)n2N)c1	-6
O=C(Nc1cccc(-c2cnc3ccccc3n2)c1)c1cccc(NC(=O)c2ccco2)c1	7
SMILES	INS promoter act
O=C1S/C(=C/c2ccc(N3CCOCC3)o2)C(=O)N1Cc1ccc(F)cc1	6
COCCCN(C(=S)Nc1cccc(Cl)c1)C(C)c1ccncc1 (centres undefined)	5
O=S(=O)(NCC1NCCc2ccccc21)c1ccccc1 (centres undefined)	-9
C/C(=N\n1cnnc1)c1ccccc1	0
COc1ccc(S(=O)(=O)N(C)CC(=O)NCc2ccco2)cc1	6
O=C(Nc1ccccc1)c1ccc[nH]1	-8
Cn1c(N)c(C(=O)COC(=O)c2ccc(Cl)nc2)c(=O)n(C)c1=O	-7
CC(=NCCCN(C)C)C1=C(O)c2ccccc2C1=O	-6
O=C(CN1CCOCC1)Nc1ccc(S(=O)(=O)NC2CCCCC2)cc1	200*
CC1(C)COC(c2coc3ccccc3c2=O)OC1	-100
O=C1OC(N2CCN(C/C=C/c3ccccc3)CC2)c2ccccc21 (centres undefined)	-83
COC(=O)c1c(NC(=O)Cc2cccs2)sc(C(=O)NC2CCCCC2)c1C	290
O=C1CC(N2CCN(C3CCc4ccccc4C3)CC2)C(=O)N1c1ccccc1 (centres undefined)	-5
Cc1cc(Nc2ccccc2C(=O)O)nc2nc3ccccc3c(=O)n12	146*
Cc1ccc(-c2noc(CN(C(=O)c3cccs3)C(C)C)n2)cc1	9
CN(C)c1ccc(/C=C/c2ccncc2)cc1	87*
S=C(Nc1ccccc1)N1CCCCCCC1	7
CC(C)Cc1nnc(NC(=O)CSc2nc(O)c(-c3ccccc3)c(=O)[nH]2)s1	-8
C=CCN(C(=O)CSc1nc2[nH]ncc2c(=O)n1-c1ccccc1OC)c1ccccc1	20
Cc1ccc(/C=N/N(Cc2ccccc2)c2ccccc2)o1	8
CN(C)C(CNC(=S)Nc1ccc(Cl)cc1)c1cccnc1 (centres undefined)	7
C[n+]1cc[nH]c1SCC(=O)c1ccccc1	-7
O=C(NCCCN1CCN(c2ccccc2F)CC1)Nc1ccccc1[N+](=O)[O-]	-78
Cc1cccc(C)c1N(CC(=O)N1CCN(c2ccccc2F)CC1)S(C)(=O)=O	7
COc1ccc(NC(=O)c2cc3c(s2)CCC(C)C3)cc1S(=O)(=O)N1CCOCC1 (centres undefined)	-9
SMILES	INS promoter act
COc1ccccc1NC(=O)CCc1nc(-c2ccccc2F)no1	305*
COc1ccc(/C=C/c2ccc(=O)n(Cc3ccccc3)n2)cc1	8
COc1cccc(C(C(=O)NC2CCCC2)N(Cc2ccccc2OC)C(=O)c2ccco2)c1 (centres undefined)	214
CCN(Cc1ccncc1)C(=O)c1cccs1	9
CC(C)(C)c1ccc(S(=O)(=O)N2CCN(c3ncccn3)CC2)cc1	267*
CN(C)C(CNC(=O)CSc1nnc(-c2ccco2)o1)c1ccccc1 (centres undefined)	-60
Cc1ccccc1N(CC(=O)NCC1CCCO1)C(=O)C1(C)CC(=O)N=C2C=CC=CN21 (centres undefined)	-4
COc1ccc(S(=O)(=O)O/N=C2\CCCc3ccccc32)cc1	0
COc1ccc(Cc2n[nH]c(=S)o2)cc1	479*
